These results are taken from ChEMBL document CHEMBL1145913, “Synthesis and evaluation of imidazole acetic acid inhibitors of activated thrombin-activatable fibrinolysis inhibitor as novel antithrombotics” (J Med Chem, 2003).

Molecules are shown by their SMILES.

The nature of data set [1]: Concentration of compound that gives 50% of the maximum acceleration of lysis was determined by clot lysis assay using human plasma. Format: functional.
Data set [2] in a line: In vitro inhibition of purified Carboxypeptidase N (CPN) by spectrophotometric assay.
The target in data set [3] is Carboxypeptidase B2 (Homo sapiens) (UniProt Q96IY4). As to the kind of experiment: In vitro inhibition of activated thrombin-activatable fibrinolysis inhibitor (TAFIa) was determined by ECL enzyme assay.
The nature of data set [4]: In vitro inhibition of thrombin-activatable fibrinolysis was determined against TAFIa enzyme by ECL assay.
A short description of data set [5]: Tested in vivo for time-to-occlusion in jugular vein of african green monkey when administered at a dose of 0.3 mg/kg iv bolus + 0.1 mg/(kg.min) continuous infusion. Format: functional, Cercopithecidae. A digest of the protocol: (§1)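 African green monkey jugular vein model. Time-to-occlusion is recorded during iv bolus plus continuous infusion for 300 min; vehicle-treated animals are included.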

Data set [6] is described as follows: Tested in vivo for bleeding time in african green monkey when administered along with saline. Format: functional, Cercopithecidae. A digest of the protocol: (§2)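 African green monkeys receive an iv bolus and then continuous infusion for 300 min, or vehicle. Template bleeding time is measured.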
Data set [7] in a line: Tested in vivo for bleeding time in african green monkey when administered at a dose of 0.03 mg/kg iv bolus + 0.01 mg/(kg.min) continuous infusion. Format: functional, Cercopithecidae. A digest of the protocol: as §2
Data set [8] is described as follows: Bioavailability in dog. Format: ADME, organism-based, Canis lupus familiaris. Particulars: in vivo.
Data set [9] in a line: Bioavailability in rat. Type of data set: ADME, organism-based. To be noted: in vivo.
Data set [10] is described as follows: Bioavailability in rhesus. Format: ADME, organism-based, Macaca mulatta. Particulars: rhesus monkey, in vivo.
A short description of data set [11]: Volume of distribution in dog. Format: ADME, organism-based, Canis lupus familiaris. To be noted: in vivo, read-out: Vdss.
Data set [12] is described as follows: Volume of distribution in rat. Type of data set: ADME, organism-based. Particulars: in vivo, read-out: Vdss.
Data set [13] can be described thus: Volume of distribution in rhesus. Format: ADME, organism-based, Macaca mulatta. To be noted: rhesus monkey, in vivo; read-out: Vdss.
Data set [14] can be described thus: Tested in vivo for bleeding time in african green monkey when administered at a dose of 0.05 mg/kg iv bolus + 0.02 mg/(kg.min) continuous infusion. Format: functional, Cercopithecidae. The method, boiled down: as §2
The nature of data set [15]: Tested in vivo for bleeding time in african green monkey when administered at a dose of 0.1 mg/kg iv bolus + 0.03 mg/(kg.min) continuous infusion. Type of data set: functional, Cercopithecidae. A digest of the protocol:
as §2

Data set [16] is described as follows: Tested in vivo for time-to-occlusion in carotid artery of african green monkey when administered along with saline. Type of data set: functional, Cercopithecidae.
Data set [17] in a line: Tested in vivo for time-to-occlusion in carotid artery of african green monkey when administered at a dose of 0.05 mg/kg iv bolus + 0.02 mg/(kg.min) continuous infusion. Format: functional, Cercopithecidae.
The nature of data set [18]: Tested in vivo for time-to-occlusion in carotid artery of african green monkey when administered at a dose of 0.1 mg/kg iv bolus + 0.03 mg/(kg.min) continuous infusion. Type of data set: functional, Cercopithecidae.
Data set [19] in a line: Tested in vivo for time-to-occlusion in carotid artery of african green monkey when administered at a dose of 0.3 mg/kg iv bolus + 0.1 mg/(kg.min) continuous infusion. Format: functional, Cercopithecidae.
The nature of data set [20]: Tested in vivo for time-to-occlusion in jugular vein of african green monkey when administered along with saline. Type of data set: functional, Cercopithecidae. The method, boiled down:
as §1

Data set [21] is described as follows: Tested in vivo for time-to-occlusion in jugular vein of african green monkey when administered at a dose of 0.03 mg/kg iv bolus + 0.01 mg/(kg.min) continuous infusion. Format: functional, Cercopithecidae. The method, boiled down: as §1
The nature of data set [22]: Tested in vivo for time-to-occlusion in jugular vein of african green monkey when administered at a dose of 0.05 mg/kg iv bolus + 0.02 mg/(kg.min) continuous infusion. Format: functional, Cercopithecidae. A digest of the protocol: as §1
Data set [23] in a line: Tested in vivo for time-to-occlusion in jugular vein of african green monkey when administered at a dose of 0.1 mg/kg iv bolus + 0.03 mg/(kg.min) continuous infusion. Format: functional, Cercopithecidae. The method, boiled down:
as §1

The nature of data set [24]: Half life in dog. Type of data set: ADME, organism-based, Canis lupus familiaris. Particulars: in vivo.
Data set [25] can be described thus: Half life in rat. To be noted: in vivo. Type of data set: ADME, organism-based.
The nature of data set [26]: Half life in rhesus. Format: ADME, organism-based, Macaca mulatta. Particulars: rhesus monkey, in vivo.
The nature of data set [27]: Clearance in dog. To be noted: in vivo. Format: ADME, organism-based, Canis lupus familiaris.
Data set [28] in a line: Clearance in rat. To be noted: in vivo. Format: ADME, organism-based.
Data set [29] in a line: Clearance in rhesus. Format: ADME, organism-based, Macaca mulatta. Particulars: rhesus monkey, in vivo.
A short description of data set [30]: Tested in vivo for bleeding time in african green monkey when administered at a dose of 0.3 mg/kg iv bolus + 0.1 mg/(kg.min) continuous infusion. Type of data set: functional, Cercopithecidae. The method, boiled down: as §2
The nature of data set [31]: Tested in vivo for time-to-occlusion in carotid artery of african green monkey when administered at a dose of 0.03 mg/kg iv bolus + 0.01 mg/(kg.min) continuous infusion. Format: functional, Cercopithecidae.

The IC50 is the concentration needed to halve the response being measured. As for `CCCCn1cnc(C(Cc2ccc(N)nc2)C(=O)O)c1` (centres undefined), in data set [1], the CLT50 stood at 0.15 µM. This compound came in with an IC50 in [2] above 50000 nM.
The compound `O=C(O)CC(Cc1ccccc1)C(=O)O` (centres undefined) yielded a CLT50 in data set [1] above 50 µM.
In turn, `O=C(O)C(Cc1ccccc1)c1c[nH]cn1` (centres undefined) registered a CLT50 in [1] above 50 µM. Moreover, the IC50 was above 50000 nM in [2] and above 100000 nM in data set [3].
The compound `Cn1cnc(C(Cc2ccc(N)nc2)C(=O)O)c1` (centres undefined) showed a CLT50 in data set [1] of 0.42 µM. Further, in data set [2], the IC50 is above 50000 nM.
The compound `CC(C)n1cnc(C(Cc2ccc(N)nc2)C(=O)O)c1` (centres undefined) returned a CLT50 in data set [1] of 1.06 µM. In addition, the concentration for half-maximal inhibition (IC50) in data set [2] is above 50000 nM.
As for `CCn1cnc(C(Cc2ccc(N)nc2)C(=O)O)c1` (centres undefined), in data set [1], the CLT50 is 0.65 µM. The same compound showed an IC50 in [2] above 50000 nM.
As for `Nc1ccc(CC(C(=O)O)c2cn(Cc3ccccc3)cn2)cn1` (centres undefined), in data set [1], the CLT50 was 0.74 µM. For the same compound, the IC50 in data set [2] was above 50000 nM; in [3], 28 nM.
Regarding `Nc1ccc(CC(C(=O)O)c2c[nH]cn2)cn1` (racemic), the CLT50 in data set [1] amounted to 0.97 µM. In addition, half-maximal inhibition in data set [4] (IC50) required 80 nM.
With `CC(C)CCn1cnc(C(Cc2ccc(N)nc2)C(=O)O)c1` (racemic), the CLT50 in data set [1] came to 0.12 µM. This compound also returned a 50% inhibitory concentration (IC50) in data set [4] of 5 nM.
Take `Nc1ccc(CC(C(=O)O)c2c[nH]cn2)cn1` (single isomer, unassigned; (-)): the CLT50 in data set [1] came to 0.5 µM. The same compound displayed an IC50 in [4] of 40 nM.
For `Nc1ccc(CC(C(=O)O)c2c[nH]cn2)cn1` (stereo in doubt; 10b(+)), the CLT50 in data set [1] is above 10 µM. In addition, the IC50 in [2] is above 50000 nM; in [4], 1800 nM.
The term bioavailability denotes the share of a dose that reaches the circulation, judged against a reference dose that is usually intravenous. By half-life is commonly meant how long it takes for the measured level to halve. Broadly, the clearance is the volume of plasma or blood freed of the substance per unit of time. As to `CC(C)CCn1cnc(C(Cc2ccc(N)nc2)C(=O)O)c1` (stereo in doubt; 10j(-)), the TTO worked out at 216 min in data set [5]; 51 min in data set [16]; 62 min in data set [17]; 52 min in data set [18]; 85 min in data set [19]; 96 min in [20]. Moreover, the TTO in [21] was found to be 128 min; in data set [22] it was 147 min; in data set [23] it was 171 min; in data set [31] it was 61 min. For the same compound, the Bleeding time in [6] is on record as 2 min; in data set [7], 2 min; in data set [14] it was 2.2 min; in data set [15] it was 2.3 min; in data set [30], 2.9 min. In addition, the bioavailability in data set [8] was found to be 38%; in data set [9] it was 47%; in data set [10], 12%. In addition, the results for the Vd in data set [11], in data set [12] and in data set [13] were 0.28 L/kg, 1.36 L/kg and 0.26 L/kg, respectively. The half-life in [24] is 36 min; in [25] it was 66 min; in [26] it was 48 min. Also, the clearance in [27] is 6.1 mL/min/kg; in data set [28] it was 32 mL/min/kg; in [29], 6.1 mL/min/kg. For the same compound, in data set [1], the CLT50 turned out to be 0.056 µM. The concentration for half-maximal inhibition (IC50) in data set [2] is above 50000 nM; in data set [4] it was 2 nM.
